Assay results as given in ChEMBL document CHEMBL3593206, “SAR Studies of Exosite-Binding Substrate-Selective Inhibitors of A Disintegrin And Metalloprotease 17 (ADAM17) and Application as Selective in Vitro Probes” (J Med Chem, 2015).
pIC50: −log10 of the molar value. The source made the active and inactive calls. The rule behind the calls is not given here.

How the values were obtained:
[1] = target: T1, Disintegrin and metalloproteinase domain-containing protein 10 (Homo sapiens, UniProt O14672); assay: Inhibition of ADAM10 (unknown origin) preincubated for 30 mins followed by substrate addition measured every 30 mins for 2 hrs by fluorescence assay
T1 sequence (O14672 whole entry): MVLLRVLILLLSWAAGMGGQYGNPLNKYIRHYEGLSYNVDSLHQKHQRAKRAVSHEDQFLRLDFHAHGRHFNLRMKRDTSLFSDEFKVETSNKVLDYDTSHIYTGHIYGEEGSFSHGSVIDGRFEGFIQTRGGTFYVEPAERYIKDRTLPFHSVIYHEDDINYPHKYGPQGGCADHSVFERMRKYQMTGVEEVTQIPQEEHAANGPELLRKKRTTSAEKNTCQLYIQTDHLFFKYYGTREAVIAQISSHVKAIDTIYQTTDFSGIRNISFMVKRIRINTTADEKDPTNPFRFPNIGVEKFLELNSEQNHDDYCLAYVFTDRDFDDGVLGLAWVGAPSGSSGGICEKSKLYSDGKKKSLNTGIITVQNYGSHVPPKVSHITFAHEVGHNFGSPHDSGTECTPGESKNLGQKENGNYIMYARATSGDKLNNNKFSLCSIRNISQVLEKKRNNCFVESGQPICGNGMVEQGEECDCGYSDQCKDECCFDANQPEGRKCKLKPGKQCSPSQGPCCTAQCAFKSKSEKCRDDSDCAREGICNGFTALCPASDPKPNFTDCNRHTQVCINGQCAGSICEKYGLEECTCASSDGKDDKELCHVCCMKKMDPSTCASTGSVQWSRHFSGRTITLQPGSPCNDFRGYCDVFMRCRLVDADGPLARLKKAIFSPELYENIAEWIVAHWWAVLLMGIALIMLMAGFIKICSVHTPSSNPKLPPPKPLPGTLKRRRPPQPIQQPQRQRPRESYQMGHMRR
In short: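 Enzyme at 30 nM (3× solution) in 10 mM Hepes, 0.001% Brij-35, pH 7.5. Inhibitor series of 10 points, 1:3, from 300 μM, preincubated 30 min at RT. Glycosylated substrate added from a 30 μM 3× solution. Fluorescence (ex 360/em 460 nm) read every 30 min for 2 h. Inhibition taken from hydrolysis rates against substrate-only and substrate-plus-enzyme wells.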

[2] = target: T2, 72 kDa type IV collagenase (Homo sapiens, UniProt P08253); assay: Inhibition of MMP2 (unknown origin) using Mca-KLPGL-Dnp-AR as substrate preincubated for 30 mins followed by substrate addition measured after 1 hr by fluorescence assay
In short: (§1)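 Inhibitor as 10-point 1:3 dilutions from 300 μM, 30 min at RT. Substrate added from a 30 μM 3× solution. Single fluorescence read (ex 324/em 393 nm) after 1 h at RT.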
Target sequence in this assay (P08253 whole entry): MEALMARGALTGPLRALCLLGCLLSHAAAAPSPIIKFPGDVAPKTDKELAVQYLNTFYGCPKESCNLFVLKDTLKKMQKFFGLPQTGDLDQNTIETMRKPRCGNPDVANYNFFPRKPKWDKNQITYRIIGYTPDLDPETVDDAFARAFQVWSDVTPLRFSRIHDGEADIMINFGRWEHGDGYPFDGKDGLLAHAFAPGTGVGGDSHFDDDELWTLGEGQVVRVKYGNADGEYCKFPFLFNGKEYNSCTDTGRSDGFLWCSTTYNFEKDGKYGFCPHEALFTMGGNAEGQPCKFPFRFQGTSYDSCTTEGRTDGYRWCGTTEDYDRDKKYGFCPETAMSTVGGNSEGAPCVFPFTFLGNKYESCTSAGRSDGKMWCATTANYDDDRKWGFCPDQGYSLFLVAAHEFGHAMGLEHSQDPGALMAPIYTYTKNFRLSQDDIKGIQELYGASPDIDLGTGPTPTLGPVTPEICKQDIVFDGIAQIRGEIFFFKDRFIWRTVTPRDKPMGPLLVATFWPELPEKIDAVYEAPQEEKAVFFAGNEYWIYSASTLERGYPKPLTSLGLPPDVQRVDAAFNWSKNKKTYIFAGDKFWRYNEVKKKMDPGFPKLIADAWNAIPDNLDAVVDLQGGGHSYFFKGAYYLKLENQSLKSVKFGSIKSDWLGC

Neutrophil collagenase [3] = target: T3, Neutrophil collagenase (Homo sapiens, UniProt P22894); assay: Inhibition of MMP8 (unknown origin) using Mca-KLPGL-Dnp-AR as substrate preincubated for 30 mins followed by substrate addition measured after 1 hr by fluorescence assay; in short: as §1
Target sequence in this assay (P22894 whole entry): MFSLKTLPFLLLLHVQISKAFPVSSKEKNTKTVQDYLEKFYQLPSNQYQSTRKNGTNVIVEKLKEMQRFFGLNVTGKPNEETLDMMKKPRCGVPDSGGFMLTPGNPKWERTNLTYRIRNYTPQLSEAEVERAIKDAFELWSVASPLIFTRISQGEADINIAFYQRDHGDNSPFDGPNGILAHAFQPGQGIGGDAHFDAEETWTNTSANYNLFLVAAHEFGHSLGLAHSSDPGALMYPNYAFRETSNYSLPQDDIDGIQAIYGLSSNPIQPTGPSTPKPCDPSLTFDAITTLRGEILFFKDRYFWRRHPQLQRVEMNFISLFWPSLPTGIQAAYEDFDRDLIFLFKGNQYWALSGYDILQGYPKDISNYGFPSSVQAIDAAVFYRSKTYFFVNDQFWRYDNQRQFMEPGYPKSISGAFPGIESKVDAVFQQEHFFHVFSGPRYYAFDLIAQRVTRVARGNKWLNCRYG

[4] = target: T4, Matrix metalloproteinase-9 (Homo sapiens, UniProt P14780); assay: Inhibition of MMP9 (unknown origin) using Mca-KLPGL-Dnp-AR as substrate preincubated for 30 mins followed by substrate addition measured after 1 hr by fluorescence assay; in short: as §1
T4 sequence (P14780 whole entry): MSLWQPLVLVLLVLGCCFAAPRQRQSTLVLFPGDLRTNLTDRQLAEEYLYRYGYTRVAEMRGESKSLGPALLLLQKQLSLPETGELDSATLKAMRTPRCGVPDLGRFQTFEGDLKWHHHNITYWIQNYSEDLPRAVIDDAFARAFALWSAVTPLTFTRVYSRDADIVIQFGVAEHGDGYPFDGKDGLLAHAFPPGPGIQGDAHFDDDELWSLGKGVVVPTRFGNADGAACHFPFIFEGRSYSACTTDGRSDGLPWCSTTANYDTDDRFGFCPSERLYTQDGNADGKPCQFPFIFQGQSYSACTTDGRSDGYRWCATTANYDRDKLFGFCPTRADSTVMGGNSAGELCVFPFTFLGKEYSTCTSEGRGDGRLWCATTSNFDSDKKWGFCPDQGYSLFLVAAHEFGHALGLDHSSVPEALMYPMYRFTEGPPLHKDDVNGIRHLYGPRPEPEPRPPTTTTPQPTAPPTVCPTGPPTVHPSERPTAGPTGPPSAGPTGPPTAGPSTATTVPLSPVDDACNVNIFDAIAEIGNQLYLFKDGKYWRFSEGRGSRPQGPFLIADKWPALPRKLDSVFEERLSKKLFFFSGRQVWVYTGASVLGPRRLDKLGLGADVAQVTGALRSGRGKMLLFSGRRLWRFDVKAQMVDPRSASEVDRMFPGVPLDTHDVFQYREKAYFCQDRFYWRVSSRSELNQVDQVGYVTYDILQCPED

[5] = target: T2, 72 kDa type IV collagenase; assay: Inhibition of MMP2 (unknown origin) using Mca-KLPGL-Dnp-AR as substrate at 100 uM preincubated for 30 mins followed by substrate addition measured after 1 hr by fluorescence assay relative to control; in short: as §1
Target sequence in this assay (P08253 110-660 limits assumed): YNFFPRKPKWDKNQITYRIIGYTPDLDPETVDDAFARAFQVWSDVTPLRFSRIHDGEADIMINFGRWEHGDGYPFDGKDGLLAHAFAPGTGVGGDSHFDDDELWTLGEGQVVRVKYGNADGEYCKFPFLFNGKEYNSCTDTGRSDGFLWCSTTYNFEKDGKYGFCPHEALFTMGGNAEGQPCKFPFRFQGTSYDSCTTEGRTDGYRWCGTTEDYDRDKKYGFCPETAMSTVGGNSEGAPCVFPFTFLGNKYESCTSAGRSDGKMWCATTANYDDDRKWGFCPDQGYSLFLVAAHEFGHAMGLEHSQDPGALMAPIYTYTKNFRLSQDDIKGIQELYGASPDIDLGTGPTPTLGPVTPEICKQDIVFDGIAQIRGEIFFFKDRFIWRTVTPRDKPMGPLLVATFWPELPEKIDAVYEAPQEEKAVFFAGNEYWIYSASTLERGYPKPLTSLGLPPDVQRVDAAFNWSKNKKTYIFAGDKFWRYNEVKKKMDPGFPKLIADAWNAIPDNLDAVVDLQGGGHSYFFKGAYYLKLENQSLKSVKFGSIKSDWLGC

Neutrophil collagenase [6] = target: T3, Neutrophil collagenase; assay: Inhibition of MMP8 (unknown origin) using Mca-KLPGL-Dnp-AR as substrate at 100 uM preincubated for 30 mins followed by substrate addition measured after 1 hr by fluorescence assay relative to control; in short: as §1
Target sequence in this assay (P22894 101-467 limits assumed): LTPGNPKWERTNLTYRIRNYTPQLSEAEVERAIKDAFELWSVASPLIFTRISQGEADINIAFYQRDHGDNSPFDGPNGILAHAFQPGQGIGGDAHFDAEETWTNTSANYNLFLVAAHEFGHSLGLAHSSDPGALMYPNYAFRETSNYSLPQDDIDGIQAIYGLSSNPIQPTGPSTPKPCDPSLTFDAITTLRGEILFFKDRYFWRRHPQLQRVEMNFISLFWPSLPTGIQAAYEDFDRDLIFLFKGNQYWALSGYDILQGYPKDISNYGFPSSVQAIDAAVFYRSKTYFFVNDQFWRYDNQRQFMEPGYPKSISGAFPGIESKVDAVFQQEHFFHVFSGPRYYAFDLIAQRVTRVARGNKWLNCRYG

[7] = target: T4, Matrix metalloproteinase-9; assay: Inhibition of MMP9 (unknown origin) using Mca-KLPGL-Dnp-AR as substrate at 100 uM preincubated for 30 mins followed by substrate addition measured after 1 hr by fluorescence assay relative to control; in short: as §1
HepG2 = assay: Cytotoxicity against human HepG2 cells assessed as inhibition of cell viability up to 33 uM after 72 hrs by CellTiter-Glo assay; format: cell-based; conditions: hepg2, 72 h
MDA-MB-231 = assay: Cytotoxicity against human MDA-MB-231 cells assessed as inhibition of cell viability up to 33 uM after 72 hrs by CellTiter-Glo assay; format: cell-based; conditions: mda-mb-231, 72 h
[8] = target: T5, Disintegrin and metalloproteinase domain-containing protein 17 (Homo sapiens, UniProt P78536); assay: Inhibition of ADAM17 in human EAhy926 cells assessed as inhibition of neprilysin shedding at 15 uM relative to control; format: cell-based
T5 sequence (P78536 whole entry, the tested form may be a part): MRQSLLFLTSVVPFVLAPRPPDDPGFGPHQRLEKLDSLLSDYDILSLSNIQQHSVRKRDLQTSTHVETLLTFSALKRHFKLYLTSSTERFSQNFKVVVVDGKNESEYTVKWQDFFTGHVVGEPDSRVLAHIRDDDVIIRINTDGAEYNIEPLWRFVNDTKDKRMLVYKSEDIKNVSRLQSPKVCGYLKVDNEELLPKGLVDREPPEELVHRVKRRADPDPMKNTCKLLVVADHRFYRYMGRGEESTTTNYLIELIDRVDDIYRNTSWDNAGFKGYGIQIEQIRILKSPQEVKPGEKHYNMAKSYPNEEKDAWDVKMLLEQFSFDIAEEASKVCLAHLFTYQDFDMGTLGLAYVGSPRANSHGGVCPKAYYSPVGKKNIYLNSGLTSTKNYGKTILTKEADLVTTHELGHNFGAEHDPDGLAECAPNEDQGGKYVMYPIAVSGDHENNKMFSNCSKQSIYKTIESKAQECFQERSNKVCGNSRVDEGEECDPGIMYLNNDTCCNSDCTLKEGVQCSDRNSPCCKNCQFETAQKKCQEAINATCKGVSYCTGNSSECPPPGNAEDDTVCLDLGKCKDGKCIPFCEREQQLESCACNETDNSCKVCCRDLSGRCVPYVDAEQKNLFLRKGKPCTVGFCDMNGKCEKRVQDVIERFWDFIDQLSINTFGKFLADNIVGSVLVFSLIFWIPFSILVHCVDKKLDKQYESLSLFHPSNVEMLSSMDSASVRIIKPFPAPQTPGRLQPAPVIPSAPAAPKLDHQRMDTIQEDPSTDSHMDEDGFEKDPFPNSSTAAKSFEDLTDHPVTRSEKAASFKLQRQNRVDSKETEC

[9] = target: T6, Disintegrin and metalloproteinase domain-containing protein 10 (Homo sapiens) (UniProt O14672); assay: Inhibition of ADAM10 in HTSMC assessed as inhibition of constitutive release of fractalkine/CX3CL1 at 10 uM preincubated for 30 mins measured after 4 to 24 hrs by ELISA
T6 sequence (whole entry): T1 sequence (O14672 whole entry)

[10] = target: T5, Disintegrin and metalloproteinase domain-containing protein 17; assay: Inhibition of ADAM17 in human THP1 cells assessed as inhibition of LPS-stimulated TNFalpha cleavage after 1 hr by AlphaScreen assay; format: cell-based, THP-1
In short: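 THP-1 cells grown in RPMI 1640 with 10% FBS and 0.05 mM 2-mercaptoethanol; 3000 cells per well. Compound given in 3% DMSO for 1 h, then LPS added (1 μg/mL final) and cells incubated overnight at 37 °C. TNFα detected by AlphaScreen using anti-TNFα acceptor beads and streptavidin donor beads, each step 1 h in the dark at RT.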

[11] = target: T5, Disintegrin and metalloproteinase domain-containing protein 17; assay: Inhibition of ADAM17 in HTSMC assessed as inhibition of DDR1 shedding by immunoblot analysis
[12] = target: T5, Disintegrin and metalloproteinase domain-containing protein 17; assay: Inhibition of ADAM17 in HTSMC assessed as inhibition of DDR1 shedding at 10 to 40 uM by immunoblot analysis relative to control
[13] = target: T5, Disintegrin and metalloproteinase domain-containing protein 17; assay: Inhibition of ADAM17 in human HT1080 cells assessed as inhibition of cell invasion after 5 to 24 hrs by Transwell assay; format: cell-based; conditions: HT-1080
[14] = target: T5, Disintegrin and metalloproteinase domain-containing protein 17; assay: Inhibition of ADAM17 in human SK-MEL-28 cells assessed as inhibition of notch shedding at 25 uM relative to control; format: cell-based
A549 = assay: Potentiation of doxorubicin-mediated inhibition of human A549 cell viability at 40 uM incubated for 1 hr followed by doxorubicin addition measured after 72 hrs by CellTiter-Glo assay; format: functional, cell-based
In short: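 A549 cells (1250 per well) in serum-free F12 were pretreated 1 h at 37 °C with 40 μM final test compound. Gefitinib, etoposide or doxorubicin was then added as 10-point 1:3 dilutions from 300 μM. After 72 h, viability was read by CellTiter-Glo luminescence and scaled between 100 μM gefitinib (0%) and 1% DMSO (100%).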

ADAM17 (Homo sapiens) [15] = assay: Inhibition of ADAM17 in HCC1806 cells assessed as inhibition of DDR1 shedding by immunoblot analysis
ADAM17 (Homo sapiens) [16] = assay: Inhibition of ADAM17 in HCC1806 cells assessed as inhibition of DDR1 shedding at 10 to 40 uM by immunoblot analysis relative to control

| SMILES | pIC50 [1] | pIC50 [2] | pIC50 (Neutrophil collagenase [3]) | pIC50 [4] | inhibition [5] [%] | inhibition (Neutrophil collagenase [6]) [%] | inhibition [7] [%] | Activity (HepG2) | Activity (MDA-MB-231) | inhibition [8] [%] | inhibition [9] [%] | pIC50 [10] | inhibition [11] | inhibition [12] [%] | inhibition [13] | inhibition [14] [%] | Activity (A549) | inhibition (ADAM17 (Homo sapiens) [15]) | inhibition (ADAM17 (Homo sapiens) [16]) [%] |
| --- | --- | --- | --- | --- | --- | --- | --- | --- | --- | --- | --- | --- | --- | --- | --- | --- | --- | --- | --- |
| O=C1NC[C@H](Cc2ccccc2)N(C[C@@H]2CCCN2C[C@@H](CC2CCCCC2)N2C[C@H](Cc3ccc(O)cc3)N(CCc3ccccc3)C(=O)C2=O)C1=O | < 4.00 | < 4.00 | < 4.00 | < 4.00 | 0 | 28 | 13 | Non-toxic | Non-toxic | 62 | 0 | – | – | – | – | – | – | – | – |
| CCCC[C@H]1CN([C@@H](Cc2ccc(O)cc2)CN2CCC[C@H]2CN2C(=O)C(=O)NC[C@H]2Cc2ccc3ccccc3c2)C(=O)C(=O)N1CCC12CC3CC(CC(C3)C1)C2 | < 4.00 | < 4.00 | < 4.00 | < 4.00 | 0 | 0 | 0 | – | – | – | 0 | – | – | – | – | – | – | – | – |
| O=C1NC[C@@H](Cc2ccc(O)cc2)N(C[C@@H]2CCCN2C[C@@H](Cc2ccc3ccccc3c2)N2CC(Cc3ccc(O)cc3)N(CCC34CC5CC(CC(C5)C3)C4)C(=O)C2=O)C1=O (single isomer, unassigned) | < 4.00 | – | < 4.00 | – | – | 13 | – | Non-toxic | Non-toxic | – | 0 | 4.00 | Dose-dependent effect | 59 | Dose-dependent effect | 0 | inactive | Dose-dependent effect | 59 |
